ChEMBL document CHEMBL2176921, “Nitazoxanide Disrupts Membrane Potential and Intrabacterial pH Homeostasis of Mycobacterium tuberculosis” (ACS Med Chem Lett, 2011)
In brackets after ≈: the same amount, converted by molar mass. Activity calls are given as the source filed them. The rule behind the calls is not given here.

Columns and labels:
[1] = tested on: Mycobacterium tuberculosis; experiment: Antitubercular activity against Mycobacterium tuberculosis H37Rv assessed as disruption of membrane potential at 0.4 ug/ml after 20 mins at pH 7.4 by DiOC2-based spectrofluorimetric analysis; format: functional, organism-based
Summary of the method: (§1)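 H37Rv grown to mid-log (OD580 ~0.6), resuspended to OD580 ~1.0 in 7H9 with 0.2% glycerol, 0.2% dextrose, 0.085% NaCl, 0.02% Tyloxapol at set pH (7.4, 5.5, 4.5; 5.5 also with 0.5 mM NaNO2). Compound added at 0.002–20 μg/mL final, then 15 μM DiOC2 for 20 min at room temperature, washed. Controls: CCCP 5 μM, rifampicin 0.4 μg/mL, DMSO. Red (488/610)/green (488/530) fluorescence ratio; triplicates, two experiments.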

[2] = tested on: Mycobacterium tuberculosis; experiment: Antitubercular activity against Mycobacterium tuberculosis H37Rv assessed as disruption of membrane potential at 5 uM after 20 mins at pH 7.4 by DiOC2-based spectrofluorimetric analysis; format: functional, organism-based; summary of the method: as §1
[3] = tested on: Mycobacterium tuberculosis; experiment: Antitubercular activity against Mycobacterium tuberculosis H37Rv expressing pH sensitive ratiometric GFP assessed as reduction of intrabacterial pH at 0.002 to 20 ug/ml after 16 hrs at pH 7.5 by spectrofluorimetric analysis; format: functional, organism-based
Summary of the method: (§2)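 H37Rv carrying pH-sensitive ratiometric GFP plasmid, grown to mid-log (OD580 ~0.6), diluted to OD580 ~0.3 in 7H9 at pH 7.5, 6.5 or 5.5, with or without 0.5 mM NaNO2. Compound or DMSO exposure 16 h. Fluorescence at excitation 395/emission 510 and excitation 475/emission 510; intrabacterial pH inferred from the ratio of the two readings.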

[4] = tested on: Mycobacterium tuberculosis; experiment: Antitubercular activity against Mycobacterium tuberculosis H37Rv assessed as disruption of membrane potential at 0.002 to 20 ug/ml after 20 mins at pH 4.5 by DiOC2-based spectrofluorimetric analysis; format: functional, organism-based; summary of the method: as §1
[5] = tested on: Mycobacterium tuberculosis; experiment: Antitubercular activity against Mycobacterium tuberculosis H37Rv assessed as disruption of membrane potential at 0.002 to 20 ug/ml after 20 mins at pH 5.5 by DiOC2-based spectrofluorimetric analysis; format: functional, organism-based; summary of the method: as §1
[6] = tested on: Mycobacterium tuberculosis; experiment: Antitubercular activity against Mycobacterium tuberculosis H37Rv assessed as disruption of membrane potential after 20 mins at pH 7.4 by DiOC2-based spectrofluorimetric analysis; format: functional, organism-based; summary of the method: as §1
[7] = tested on: Mycobacterium tuberculosis H37Rv; experiment: Drug metabolism in Mycobacterium tuberculosis H37Rv assessed as tizoxanide formation at 1 to 10 fold MIC after 16 hrs by LC/MS analysis; format: ADME, organism-based; details: in vivo
[8] = tested on: Mycobacterium tuberculosis; experiment: Antitubercular activity against Mycobacterium tuberculosis H37Rv expressing pH sensitive ratiometric GFP assessed as reduction of intrabacterial pH after 16 hrs at pH 7.5 by spectrofluorimetric analysis; format: functional, organism-based; summary of the method: as §2
[9] = tested on: Mycobacterium tuberculosis H37Rv; experiment: Drug uptake in Mycobacterium tuberculosis H37Rv at 1 to 10 fold MIC after 16 hrs by LC/MS analysis; format: ADME, organism-based; details: in vivo
[10] = tested on: Mycobacterium tuberculosis; experiment: Antitubercular activity against Mycobacterium tuberculosis H37Rv; format: functional
[11] = tested on: Mycobacterium tuberculosis H37Rv; experiment: Drug metabolism in Mycobacterium tuberculosis H37Rv assessed as [13C]acetylation at 1 to 10 fold MIC after 16 hrs by LC/MS analysis; format: ADME, organism-based; details: in vivo

Q: With `CO[C@H]1/C=C/O[C@@]2(C)Oc3c(C)c(O)c4c(O)c(c(/C=N/N5CCN(C)CC5)c(O)c4c3C2=O)NC(=O)/C(C)=C\C=C\[C@H](C)[C@H](O)[C@@H](C)[C@@H](O)[C@@H](C)[C@H](OC(C)=O)[C@@H]1C` as the molecule, how does the Activity [1] read?
A: The Activity was “inactive”.

Q: For `N#CC(C#N)=NNc1cccc(Cl)c1`, which Activity [2] is on record?
A: Its Activity is “Active”.

Q: With `O=C(Nc1ccc([N+](=O)[O-])cc1Cl)c1cc(Cl)ccc1O` as the molecule, how does the Activity [3] read?
A: Its Activity is “Active”.

Q: And the Activity [4]?
A: Its Activity is “inactive”.

Q: And the Activity [5]?
A: Its Activity is “Active”.

Q: And the Activity [6]?
A: Its Activity is “Dose-dependent effect”.

Q: With `CC(=O)Oc1ccccc1C(=O)Nc1ncc([N+](=O)[O-])s1` [NITAZOXANIDE] as the molecule, how does the Drug metabolism [7] read?
A: Its Drug metabolism is “Active”.

Q: And the Activity [8]?
A: The Activity was “Dose-dependent effect”.

Q: What about the Activity [4] of the same molecule?
A: Its Activity is “inactive”.

Q: And the Activity [5]?
A: The Activity was “Active”.

Q: And the Activity [6]?
A: Its Activity is “Dose-dependent effect”.

Q: And the Drug uptake [9]?
A: Its Drug uptake is “Active”.

Q: And the MIC [10]?
A: The MIC was 1 µg/mL (≈ 3.25 µM).

Q: `O=C(Nc1ncc([N+](=O)[O-])s1)c1ccccc1O` [TIZOXANIDE] was tested. Which Drug metabolism [11] did it give?
A: Its Drug metabolism is “Not Active”.
